What was measured:
Type in all cases: functional
[1] = tested on: A498; assay: Growth inhibition of human A498 cells assessed as cell growth at 10 uM incubated for 48 hrs by sulforhodamine B assay relative to control; conditions: A498, 48 h, read-out: Activity
[2] = Growth inhibition of human SF268 cells assessed as cell growth at 10 uM incubated for 48 hrs by sulforhodamine B assay relative to control; conditions: SF-268, 48 h, read-out: Activity
Procedure, shortened: (§1)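 Run in the standard NCI 60-cell-line screen. Cells were exposed to drug for two days, and the read-out was sulforhodamine B staining. Compound was tested at a single final concentration of 10 µM in every line, and results are reported as growth percent.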

[3] = tested on: U-251; assay: Growth inhibition of human U251 cells assessed as cell growth at 10 uM incubated for 48 hrs by sulforhodamine B assay relative to control; conditions: U-251, 48 h, read-out: Activity
Procedure, shortened: (§2)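 NCI 60-cell line standard protocol, one-dose screen: single final concentration 10 µM, 2-day drug exposure, sulforhodamine B (SRB) endpoint; read-out is growth percent relative to untreated control.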

[4] = Growth inhibition of human Caki1 cells assessed as cell growth at 10 uM incubated for 48 hrs by sulforhodamine B assay relative to control; conditions: CAKI-1, 48 h, read-out: Activity; procedure, shortened: as §1
[5] = Growth inhibition of human SNB19 cells assessed as cell growth at 10 uM incubated for 48 hrs by sulforhodamine B assay relative to control; conditions: SNB-19, 48 h, read-out: Activity; procedure, shortened: as §1
[6] = tested on: MDA-MB-231; assay: Growth inhibition of human MDA-MB-231 cells assessed as cell growth at 10 uM incubated for 48 hrs by sulforhodamine B assay relative to control; conditions: MDA-MB-231, 48 h, read-out: Activity; procedure, shortened: as §1
[7] = Growth inhibition of human DU145 cells assessed as cell growth at 10 uM incubated for 48 hrs by sulforhodamine B assay relative to control; conditions: DU-145, 48 h, read-out: Activity; procedure, shortened: as §1
[8] = Growth inhibition of human UACC62 cells assessed as cell growth at 10 uM incubated for 48 hrs by sulforhodamine B assay relative to control; conditions: UACC-62, 48 h, read-out: Activity; procedure, shortened: as §2
[9] = tested on: SK-MEL-2; assay: Growth inhibition of human SK-MEL-2 cells assessed as cell growth at 10 uM incubated for 48 hrs by sulforhodamine B assay relative to control; conditions: SK-MEL-2, 48 h, read-out: Activity; procedure, shortened: as §1
[10] = Growth inhibition of human MOLT4 cells assessed as cell growth at 10 uM incubated for 48 hrs by sulforhodamine B assay relative to control; conditions: MOLT-4, 48 h, read-out: Activity; procedure, shortened: as §1
[11] = tested on: KM12; assay: Growth inhibition of human KM12 cells assessed as cell growth at 10 uM incubated for 48 hrs by sulforhodamine B assay relative to control; conditions: KM12, 48 h, read-out: Activity; procedure, shortened: as §1
[12] = Growth inhibition of human PC3 cells assessed as cell growth at 10 uM incubated for 48 hrs by sulforhodamine B assay relative to control; conditions: PC-3, 48 h, read-out: Activity; procedure, shortened: as §1
[13] = Growth inhibition of human UO31 cells assessed as cell growth at 10 uM incubated for 48 hrs by sulforhodamine B assay relative to control; conditions: UO-31, 48 h, read-out: Activity; procedure, shortened: as §2
[14] = Growth inhibition of human HOP92 cells assessed as cell growth at 10 uM incubated for 48 hrs by sulforhodamine B assay relative to control; conditions: HOP-92, 48 h, read-out: Activity
Procedure, shortened: (§3)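 Single-dose screen in the NCI 60-cell-line panel at one final concentration of 10 µM. Two-day drug exposure with a sulforhodamine B endpoint. Values are growth percent for each cell line.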

[15] = Growth inhibition of human LOXIMVI cells assessed as cell growth at 10 uM incubated for 48 hrs by sulforhodamine B assay relative to control; conditions: LOX IMVI, read-out: Activity; procedure, shortened: as §3
[16] = tested on: A549; assay: Growth inhibition of human A549/ATCC cells incubated for 48 hrs by sulforhodamine B assay; conditions: A549, 48 h
Procedure, shortened: (§4)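 NCI 60-cell-line panel, standard protocol. Cells exposed to compound for two days, growth read by sulforhodamine B staining. Tested at five 10-fold dilutions, top concentration 100 µM, to give dose-response curves.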

[17] = tested on: NCI-H522; assay: Growth inhibition of human NCI-H522 cells incubated for 48 hrs by sulforhodamine B assay; conditions: NCI-H522, 48 h; procedure, shortened: as §4
[18] = Growth inhibition of human RXF393 cells incubated for 48 hrs by sulforhodamine B assay; conditions: RXF 393, 48 h
Procedure, shortened: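 Run in the NCI 60-cell-line protocol, with 2-day drug exposure and sulforhodamine B read-out. Dose-response testing used five 10-fold dilutions starting from a high concentration of 100 µM.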

[19] = Growth inhibition of human Hs 578T cells incubated for 48 hrs by sulforhodamine B assay
[20] = tested on: SN12C; assay: Growth inhibition of human SN12C cells incubated for 48 hrs by sulforhodamine B assay
Procedure, shortened: (§5)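 Tested in the standard NCI 60-cell-line protocol with two-day drug exposure and a sulforhodamine B endpoint. Compounds were first screened at a single final concentration of 10 µM, reported as growth percent. They were then run as five 10-fold dilutions starting from a high concentration of 100 µM to give dose-response curves.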

[21] = Growth inhibition of human OVCAR8 cells incubated for 48 hrs by sulforhodamine B assay; conditions: OVCAR-8, 48 h; procedure, shortened: as §4
[22] = Growth inhibition of human Caki1 cells incubated for 48 hrs by sulforhodamine B assay; conditions: CAKI-1, 48 h; procedure, shortened: as §4
[23] = tested on: T47D; assay: Growth inhibition of human T47D cells incubated for 48 hrs by sulforhodamine B assay; procedure, shortened: as §5
[24] = tested on: NCI-H23; assay: Growth inhibition of human NCI-H23 cells incubated for 48 hrs by sulforhodamine B assay; conditions: NCI-H23, 48 h; procedure, shortened: as §4
[25] = tested on: KM12; assay: Growth inhibition of human KM12 cells incubated for 48 hrs by sulforhodamine B assay; conditions: KM12, 48 h; procedure, shortened: as §4
[26] = tested on: NCI-H226; assay: Growth inhibition of human NCI-H226 cells incubated for 48 hrs by sulforhodamine B assay; conditions: NCI-H226, 48 h; procedure, shortened: as §4
[27] = Growth inhibition of human HCC2998 cells incubated for 48 hrs by sulforhodamine B assay; conditions: HCC 2998, 48 h; procedure, shortened: as §4
[28] = Growth inhibition of human HCT116 cells incubated for 48 hrs by sulforhodamine B assay; conditions: HCT-116, 48 h; procedure, shortened: as §4
[29] = read-out: pLC50 (the source's name) (converted)

## CC(C)[C@@]12C[C@@H](NC(=O)CF)[C@@](C)(O1)[C@@H]1CC[C@@H](C)[C@H]1[C@@H]2OC(=O)/C=C/c1ccccc1
[1]
  growth at 10 µM: 83%
[2]
  growth at 10 µM: 97.7%
[3]
  growth at 10 µM: 106%
[4]
  growth at 10 µM: 80.9%
[5]
  growth at 10 µM: 104%
[6]
  growth at 10 µM: 102%
[7]
  growth at 10 µM: 115%
[8]
  growth at 10 µM: 99.6%
[9]
  growth at 10 µM: 117%
[10]
  growth at 10 µM: 96.5%
[11]
  growth at 10 µM: 104%
[12]
  growth at 10 µM: 84%
[13]
  growth at 10 µM: 91.1%
[14]
  growth at 10 µM: 75.8%
[15]
  growth at 10 µM: 102%

## CC(C)[C@@]12C[C@@H](NC(=O)CO)[C@@](C)(O1)[C@@H]1CC[C@@H](C)[C@H]1[C@@H]2OC(=O)/C=C/C1CCCCC1
[1]
  growth at 10 µM: 41%
[2]
  growth at 10 µM: 106%
[3]
  growth at 10 µM: 98.1%
[16]
  GI50: > 44.7 µM
  LC50: > 44.7 µM
[16]; read-out: pTGI (converted)
  TGI: > 44.7 µM
[4]
  growth at 10 µM: 88.7%
[5]
  growth at 10 µM: 103%
[6]
  growth at 10 µM: 107%
[17]
  GI50: > 44.7 µM
  LC50: > 44.7 µM
[17]; read-out: pTGI (converted)
  TGI: > 44.7 µM
[18]
  GI50: 13.8 µM
[18]; [29]
  CC50: > 44.7 µM
[18]; read-out: pTGI (converted)
  TGI: > 44.7 µM
[7]
  growth at 10 µM: 116%
[19]; read-out: GI50
  GI50: 6.17 µM
[19]; read-out: pGI50 (converted)
  GI50: 6.17 µM
[19]; [29]
  CC50: > 44.7 µM
[19]; read-out: pTGI (converted)
  TGI: 18.6 µM
[8]
  growth at 10 µM: 101%
[20]
  GI50: > 44.7 µM
[20]; [29]
  CC50: > 44.7 µM
[20]; read-out: pTGI (converted)
  TGI: > 44.7 µM
[9]
  growth at 10 µM: 99.2%
[10]
  growth at 10 µM: 98%
[11]
  growth at 10 µM: 104%
[12]
  growth at 10 µM: 106%
[21]
  GI50: 28.2 µM
  LC50 (concentration killing 50% of cells): > 44.7 µM
[21]; read-out: pTGI (converted)
  TGI: > 44.7 µM
[22]
  GI50: > 44.7 µM
  LC50: > 44.7 µM
[22]; read-out: pTGI (converted)
  TGI: > 44.7 µM
[13]
  growth at 10 µM: 95.1%
[23]
  GI50: > 44.7 µM
[23]; [29]
  CC50: > 44.7 µM
[23]; read-out: pTGI (converted)
  TGI: > 44.7 µM
[14]
  growth at 10 µM: 120%
[24]
  GI50: > 44.7 µM
  LC50: > 44.7 µM
[24]; read-out: pTGI (converted)
  TGI: > 44.7 µM
[25]
  GI50: > 44.7 µM
  LC50: > 44.7 µM
[25]; read-out: pTGI (converted)
  TGI: > 44.7 µM
[26]
  GI50: > 44.7 µM
  LC50: > 44.7 µM
[26]; read-out: pTGI (converted)
  TGI: > 44.7 µM
[27]
  GI50: > 44.7 µM
  LC50: > 44.7 µM
[27]; read-out: pTGI (converted)
  TGI: > 44.7 µM
[28]
  GI50: > 44.7 µM
  LC50: > 44.7 µM
[28]; read-out: pTGI (converted)
  TGI: > 44.7 µM

Source: ChEMBL document CHEMBL3804761, “Synthesis of a stable and orally bioavailable englerin analogue” (Bioorg Med Chem Lett, 2016)
